Bioassay records (PubChem BioAssay)
Shown are actives, neighbours in structure and some others; about 3.1% of the full set was active somewhere.
CHO parental Ca – ATP-evoked calcium signal inhibitors, parental CHO, primary screen, counter-screen for OX1R antagonist project, cell-based, fluorescence, Fluo-8 calcium dye. inhibition, % at 5.6 µM. 330,000 compounds, 0.63% hits. parental CHO-K1, ATP-induced calcium, Fluo-8 fluorescence;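 active = inhibition above that plate's mean sample inhibition plus 3 SD, cut at about 26% in these data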;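 note: 0% = ATP-challenged DMSO wells and 100% = DMSO wells without ATP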
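Material: Parental CHO cells | Reagent: ATP | Compound dosing: Single nominal dose of 5.6 µM per compound | Detection: Intracellular calcium via Fluo-8 no-wash fluorescent dye | Read-out: % inhibition of ATP-induced calcium mobilization | Benchmarks: Low control ATP plus DMSO, high control DMSO only | Replicates: Singlicate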
GalR3 antagonist – GalR3 antagonists in HEK293 cells, primary screen, cell-based, fluorescence readout | 360,000 compounds, 0.44% hits | inhibition, % at 3 µM | HEK293 GalR3-CNG cAMP membrane potential fluorescence; galR3 body fused to GalR1 C-terminus;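 active = inhibition above the screen-wide average plus 3 SD, cut at about 13% in these data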;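 note: forskolin and galanin both at EC90 stimulate the cells; cAMP rise reported by CNG channel membrane potential dye signal; 0% = forskolin plus galanin with DMSO and 100% = forskolin alone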
GPR7 antagonist – GPR7 receptor antagonists, primary screen, cell-based, fluorescence, single concentration | Neuropeptides B/W receptor type 1 (Homo sapiens), P48145 | GPR7-expressing cells, fluorescence antagonist assay | inhibition, % at 4.4 µM | 290,000 compounds, 1.1% hits; in the data active = inhibition above about 16%, passing the limit was not always enough;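 note: cells stimulated with the agonist NPW; 0% = agonist with vehicle and 100% = vehicle without agonist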
OX1R antag-1 – antagonists of human orexin 1 receptor (OX1R) | OX1R-expressing cells, FRET antagonist read-out | Orexin/Hypocretin receptor type 1 (Homo sapiens), O43613 | 330,000 compounds, 1.8% hits | inhibition, % at 6.6 µM; in the data active = inhibition mostly above about 38%, no sharp cut-off; inactive = mostly below about 40%;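 note: 0% = agonist challenge alone and 100% = reference antagonist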
Target sequence (O43613 whole entry, looked up): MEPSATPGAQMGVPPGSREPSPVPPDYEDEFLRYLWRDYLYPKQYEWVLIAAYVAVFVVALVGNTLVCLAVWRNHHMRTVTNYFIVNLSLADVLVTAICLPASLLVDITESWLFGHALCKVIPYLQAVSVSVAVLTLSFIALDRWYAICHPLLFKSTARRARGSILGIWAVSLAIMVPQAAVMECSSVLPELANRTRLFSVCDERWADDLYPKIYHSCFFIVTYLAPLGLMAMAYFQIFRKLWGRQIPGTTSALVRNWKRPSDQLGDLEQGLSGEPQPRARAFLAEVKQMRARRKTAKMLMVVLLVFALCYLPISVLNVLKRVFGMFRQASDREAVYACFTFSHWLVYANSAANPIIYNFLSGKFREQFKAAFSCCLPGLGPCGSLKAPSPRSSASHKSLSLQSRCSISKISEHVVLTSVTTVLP
OX1R antag-2 – OX1R (HCRTR1) antagonists, primary screen, fluorescence, CHO/OX1R cells, Fluo-8 calcium, orexin A; Orexin/Hypocretin receptor type 1 (Homo sapiens), O43613; AID 434989, 2010; 330,000 compounds, 0.43% hits; Fluo-8 calcium fluorescence; inhibition, % at 5 µM;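 active = inhibition above its plate's threshold, mean inhibition of all tested compounds on the plate plus 3 SD, cut at about 37% in these data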;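 note: 0% = orexin A challenge wells and 100% = SB-334867-A antagonist wells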
Active calls of the source: *; x = not tested or not shown.

SMILES | CHO parental Ca | GalR3 antagonist | GPR7 antagonist | OX1R antag-1 | OX1R antag-2
CCN(CC)S(=O)(=O)c1cccc(C(=O)N/N=C/c2ccc([N+](=O)[O-])o2)c1 | -5.4 | -5.9 | -2.1 | 72.8* | -16.3
CCn1cc(C(=O)N2CCN(c3ccc(OC)cc3)CC2)c(=O)c2cc(S(=O)(=O)N3CCOCC3)ccc21 | 1.7 | -1.8 | -4.2 | 6.0 | -5.0
Cc1cccc(CNC(=O)C2CCC(=O)N(CC3CCCCC3)C2)c1 (stereo not drawn) | x | -5.6 | x | x | x
CCn1c(Cc2ccc(OC)cc2)nnc1SCC(=O)N1CCN(c2ccccc2)CC1 | -16.4 | -6.1 | -7.8 | 47.3* | -30.7
Cc1cc(C)c(S(=O)(=O)Nc2cc(SCC(=O)O)c(O)c3ccccc23)cc1C | -17.1 | x | -11.2 | 58.1* | -15.2
CCCn1c(SCC(=O)Nc2ccc(Cl)cc2F)nc(O)cc1=O | 3.1 | -6.0 | x | 3.1 | -7.1
O=C(NCCCn1ccnc1)c1cc2cc([N+](=O)[O-])ccc2oc1=O | 1.2 | -7.2 | -10.2 | 69.3* | -8.0
O=C(NCCc1cn2ccccc2n1)C1CCCCC1 | -4.2 | x | 19.4* | 2.7 | -2.5
COc1ccc2nc(NC(=O)Nc3cccc4ccccc34)sc2c1 | 5.4 | -7.1 | -8.0 | 41.7* | -13.6
COc1ccc2nc(NC(=O)c3ccc4ncsc4c3)sc2c1 | -15.9 | x | -13.0 | 57.0* | -30.9
O=S1(=O)CC(N2CCCCC2)CN1Cc1cn(Cc2cccc(Cl)c2)nn1 (stereo not drawn) | x | -1.7 | x | x | x
O=C(Nc1ccccn1)c1ccc([N+](=O)[O-])cc1Cl | -5.3 | -0.9 | -10.5 | 55.7* | -6.7
O=C(Nc1nnc(-c2ccccc2)o1)c1nc2ccccc2s1 | 27.8* | 7.6 | x | 6.2 | 6.0
CC(C)(C)OC(=O)NCc1ccc(CNC(=O)c2nc[nH]c2C(=O)NCc2ccc(CNC(=O)OC(C)(C)C)cc2)cc1 | 1.8 | -1.3 | x | 0.0 | 20.5
Cc1ccc(NC(=O)c2c(C(F)(F)F)nn(C)c2SCc2ccc(Cl)cc2)cc1C | 26.6 | -8.6 | -3.7 | 16.3 | 14.7
COc1ccc(/C=N/Nc2nncn2N)cc1Br | -8.8 | -10.4 | -9.5 | 64.7* | 2.5
c1cc2c3c(cccc3c1)C(N1CCCCCC1)=N2 | -0.5 | 0.5 | 32.3* | 26.9 | -0.8
COc1ccccc1OCC(=O)Nc1cc(C(F)(F)F)ccc1-n1cncn1 | -10.1 | -0.2 | x | 24.8 | -15.3
C/C(=N\Nc1nc2ccccc2s1)c1cccs1 | -18.7 | -4.2 | -18.0 | 56.5* | -21.8
CN(c1ccccc1)S(=O)(=O)c1ccc(C(=O)N2CCc3ccccc3C2)cc1 | -5.3 | -1.0 | 20.5* | 9.9 | -20.4
CN1/C(=C\P(=O)(N(C)C)N(C)C)C(C)(C)c2ccccc21 | 44.6* | -4.8 | 13.6 | 25.1 | 77.3*
COc1ccc(-c2noc(CCC(=O)NC3CCCCCC3)n2)cc1 | 2.5 | -8.0 | -3.9 | 14.3 | -9.6
Cc1ccc(OCC(=O)N2N=C(c3cccnc3)CC2(O)C(F)(F)F)cc1C (stereo not drawn) | -6.9 | -4.7 | 10.1 | 19.8 | -11.9
COC(=O)C1=C(C)N(Cc2ccccc2C(F)(F)F)C(=NCc2ccc(OC)cc2)NC1c1ccccc1 (stereo not drawn) | x | -7.7 | x | x | x
CCSc1nnc(NC(=O)NC(CC)(C(F)(F)F)C(F)(F)F)s1 | 79.1* | -3.1 | 10.3 | 47.2 | 65.9*
SMILES | CHO parental Ca | GalR3 antagonist | GPR7 antagonist | OX1R antag-1 | OX1R antag-2
Cn1c(O)c(N=NC(=O)CNC(=O)c2ccccc2)c2ccccc21 | -12.7 | -8.3 | -10.8 | 48.5* | -16.2
CC(=O)Oc1ccccc1C(=O)C=Cc1cccc([N+](=O)[O-])c1 | x | 27.6* | x | x | x
COc1ccccc1-c1cc(C(F)(F)F)c(C#N)c(=O)[nH]1 | -2.2 | -4.7 | -11.2 | 10.1 | -10.8
c1coc(-c2nnc(SCc3cn4ccccc4n3)o2)c1 | -11.6 | -2.0 | 19.9 | 18.5 | -12.3
C[C@@H]1CN([C@@H](C)CO)C(=O)c2ccccc2-c2ccccc2CO[C@@H]1CN(C)Cc1ccc(Cl)c(Cl)c1 | x | -4.8 | x | x | x
CC(=O)N1CCN(S(=O)(=O)c2cccc(C(=O)Nc3ccc(F)c(F)c3)c2)CC1 | -12.6 | -7.1 | -12.1 | 7.1 | -2.6
C[C@@H]1CN[C@H](CCO)/C1=C\c1ccccc1 | x | -8.1 | x | x | x
O=P(CCCCCCCCCP(=O)(c1ccccc1)c1ccccc1)(c1ccccc1)c1ccccc1 | 99.5* | -5.4 | -3.1 | 26.4 | 85.8*
CN(c1ccc(C(=O)N2CCCCC2)cc1)S(=O)(=O)c1ccccc1 | 37.6* | -4.0 | -1.5 | 58.9 | 42.1*
CC12CCC(=O)N1C(C(=O)OCc1c(Cl)cccc1Cl)CS2 (stereo not drawn) | -6.8 | -3.3 | -9.0 | 13.0 | -2.1
CS(=O)(=O)Nc1ccc2c(c1)[C@@H]1C[C@@H](CC(=O)NCc3cccnc3)O[C@H](CO)[C@@H]1O2 | x | -6.4 | x | x | x
COC(=O)Cc1[nH]n(-c2ccccc2)c(=O)c1C=Nc1ccc(C)cc1 | -8.4 | 1.1 | -9.7 | 10.6 | -15.7
COc1ccc(NS(=O)(=O)c2cccc(N/C(=N\S(=O)(=O)c3ccccc3)c3ccc(F)cc3)c2)cc1 | 7.1 | -1.7 | 20.6* | 8.3 | 12.9
COc1ccccc1CC(=O)Nc1cccc(C(=O)Nc2nccs2)c1 | -15.6 | -2.7 | -6.2 | 49.0* | -11.7
COCCCn1c(=NC(=O)c2ccncc2)c(C#N)cc2c(=O)n3cccc(C)c3nc21 | -6.9 | -4.2 | -8.2 | 41.0* | -14.8
CCOc1ccccc1N(CC(=O)NCCSc1ccccn1)S(=O)(=O)c1ccc(C)cc1 | -31.6 | -6.0 | -1.6 | 41.8* | -13.4
CC(C)(C)NC(=O)C(c1ccccc1)n1c(=O)c(-c2ccccc2)nc2ccccc21 (stereo not drawn) | x | -5.2 | x | x | x
CCn1c(=O)cc(OCC(=O)O)c2ccccc21 | -1.0 | -0.4 | -8.2 | 9.3 | -13.1
CCOC(=O)CSC1=NC(=O)/C(=C\c2ccc(Cl)cc2)S1 | -4.8 | -0.4 | -8.8 | 72.2* | 5.1
O=C1c2ccccc2C(=O)c2c1ncn2-c1ccccc1 | 4.5 | -1.0 | -7.2 | 63.9* | -1.4
